{"source": "paper PMC6500982", "about": "(Cancer Science, 2019)", "key": {"[1]": {"tested_on": "ABC‐DLBCL cell line, TMD8", "conditions": "cited from earlier work"}, "[2]": {"conditions": "B‐cell NHL, European phase I study; cited from earlier work"}, "[3]": {"tested_on": "TMD8 transplanted mouse tumor model", "conditions": "cited from earlier work"}, "[4]": {"tested_on": "relapsed/refractory B‐cell NHL and CLL", "test": "Efficacy", "assay_type": "in vivo, human", "conditions": "for Partial response (VGPR or PR): includes lymphocytosis assessed as modified PR", "in_short": "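Open-label, multicenter, non-randomised study in Japanese adults (≥20 y) with relapsed/refractory B-cell NHL (DLBCL, MCL, FL, MZL, WM/LPL) or CLL/SLL. Oral test compound was given at 160, 320 or 480 mg QD, or 300 mg BID, until progression, unacceptable AEs or consent withdrawal. Best response was graded per International Workshop Criteria for NHL, WM and CLL. ORR was CR plus PR, including PR with residual lymphocytosis, with Clopper–Pearson 95% CIs. Analysis included all patients receiving ≥1 dose.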"}, "[5]": {"conditions": "DLBCL, 3 patients who received 300 mg BID"}}, "data": [{"smiles": "CC#CC(=O)N1CC[C@@H](n2c(=O)n(-c3ccc(Oc4ccccc4)cc3)c3c(N)ncnc32)C1", "note": "[tirabrutinib]", "values": [{"measurement": "Cytostatic properties in vitro", "setting": "[1]", "result": "cytostatic properties"}, {"measurement": "Tolerability observed up to (dose)", "setting": "[2]", "result": "up to 480 mg once daily (QD)"}, {"measurement": "Cytostatic properties in vivo", "setting": "[3]", "result": "cytostatic properties"}, {"measurement": "Complete response (CR, CRu, CRi)", "setting": "[4]; 160 mg QD N = 3", "result": "1 (33.3) n (%)"}, {"measurement": "Overall response (CR, CRu, CRi, VGPR or PR)", "setting": "[4]; 160 mg QD N = 3", "result": "3 (100.0) n (%)"}, {"measurement": "Partial response (VGPR or PR)", "setting": "[4]; 160 mg QD N = 3", "result": "2 (66.7) n (%)"}, {"measurement": "Complete response (CR, CRu, CRi)", "setting": "[4]; 300 mg BID N = 7", "result": "3 (42.9) n (%)"}, {"measurement": "Overall response (CR, CRu, CRi, VGPR or PR)", "setting": "[4]; 300 mg BID N = 7", "result": "4 (57.1) n (%)"}, {"measurement": "Partial response (VGPR or PR)", "setting": "[4]; 300 mg BID N = 7", "result": "1 (14.3) n (%)"}, {"measurement": "Complete response (CR, CRu, CRi)", "setting": "[4]; 320 mg QD N = 3", "result": "2 (66.7) n (%)"}, {"measurement": "Overall response (CR, CRu, CRi, VGPR or PR)", "setting": "[4]; 320 mg QD N = 3", "result": "3 (100.0) n (%)"}, {"measurement": "Partial response (VGPR or PR)", "setting": "[4]; 320 mg QD N = 3", "result": "1 (33.3) n (%)"}, {"measurement": "Complete response (CR, CRu, CRi)", "setting": "[4]; 480 mg QD N = 4", "result": "0 (.0) n (%)"}, {"measurement": "Overall response (CR, CRu, CRi, VGPR or PR)", "setting": "[4]; 480 mg QD N = 4", "result": "3 (75.0) n (%)"}, {"measurement": "Partial response (VGPR or PR)", "setting": "[4]; 480 mg QD N = 4", "result": "3 (75.0) n (%)"}, {"measurement": "Median progression‐free survival", "setting": "[4]; Cohort 3 (480 mg QD)", "result": 109, "unit": "days"}, {"measurement": "Median progression‐free survival", "setting": "[4]; Cohorts 1, 2 and 4", "result": "not estimable"}, {"measurement": "Number of CR", "setting": "[4]; DLBCL (5 patients)", "result": 2}, {"measurement": "Best overall response CR, number of patients", "setting": "[4]; [5]", "result": 2, "unit": "patients"}, {"measurement": "Best overall response stable disease, number of patients", "setting": "[4]; [5]", "result": 1, "unit": "patient"}, {"measurement": "Number of CR", "setting": "[4]; FL (5 patients)", "result": 1}, {"measurement": "Number of CR", "setting": "[4]; MCL (4 patients)", "result": 3}, {"measurement": "Complete response (CR, CRu, CRi)", "setting": "[4]; Total N = 17", "result": "6 (35.3) n (%)"}, {"measurement": "Overall response (CR, CRu, CRi, VGPR or PR)", "setting": "[4]; Total N = 17", "result": "13 (76.5) n (%)"}, {"measurement": "Partial response (VGPR or PR)", "setting": "[4]; Total N = 17", "result": "7 (41.2) n (%)"}, {"measurement": "Overall response rate (≥PR)", "setting": "[4]; all patients (13/17)", "result": 76.5, "unit": "%"}, {"measurement": "Patients with early response within 1 month after beginning of treatment", "setting": "[4]; of 13 patients who achieved PR or more", "result": 8, "unit": "patients"}]}]}
